Results pooled from the literature.
Lines come from different studies, so protocols differ.

Nc1ccn(C[C@@H](CO)OCP(=O)(O)O)c(=O)n1 — IC50 (Human betaherpesvirus 5; viral replication): 0.28 µM
O=c1[nH]c2c(-c3ccccc3)csc2c(=O)n1O — inhibition (Human betaherpesvirus 5; viral replication, inhibitor; 10 µM, 7 days): 5.3%
Nc1ncnc2c([C@@H]3N[C@H](CO)[C@@H](O)[C@H]3O)c[nH]c12 — inhibition (human respiratory syncytial virus; viral replication, inhibitor; MA104; 0.9 µM): 0%
O=S(=O)(c1ccc(-c2ccc3ncnc(Nc4ccc(OCc5ccccc5)c(Cl)c4)c3c2)cc1)N1CCOCC1 — inhibition (Trypanosoma cruzi; parasite growth, absorbance; NIH3T3, TULAHUEN; 10 µM, intracellular, amastigote): 9%
Cc1ccc(CNC(=O)c2nc(Cl)c3cccnc3c2O)cc1 — EC50 (Human betaherpesvirus 5; viral replication, inhibitor; HFF): 21 µM
O=C1c2ccccc2C(c2ccccc2)C(=O)N1OCc1ccccc1 (stereo not shown) — inhibition (Human betaherpesvirus 5; viral replication, inhibitor; 10 µM, 7 days): 12%
COc1cccc(-c2nc(C(=O)NCc3ccc(C)cc3)c(O)c3ncccc23)c1 — EC50 (Human betaherpesvirus 5; viral replication, inhibitor; HFF): 24 µM
Cc1sc2[nH]c(=O)n(O)c(=O)c2c1C — inhibition (Human betaherpesvirus 5; viral replication, inhibitor; 10 µM, 7 days): -5.1%
Cc1ccc(CNC(=O)c2nc(-c3ccccc3)c3cccnc3c2O)cc1 — EC50 (Human betaherpesvirus 5; viral replication, inhibitor; HFF): 31 µM
O=C(Cn1ccnc1[N+](=O)[O-])NCc1ccccc1 — IC50 (Trypanosoma cruzi; parasite growth; rat Myoblast, TULAHUEN; intracellular, amastigote): 0.352 µg/mL
